Measurements taken from ChEMBL document CHEMBL4689842, “EUbOPEN Chemogenomics Library wave 1” (2021).

Test system: Fibroblast
Assay: Multiplex assay against human fibroblast
Type: toxicity, cell-based
Summary of the method: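 Cells were classed with CellPathfinder machine-learning gating, first as Hoechst high-intensity objects or normal cells, then (normal cells) as healthy, pyknosed or fragmented nuclei, and finally (pyknosed cells) as mitotic or apoptotic. Staining of live cells at seeding used Hoechst33342, BioTracker Green Microtubule Cytoskeleton Dye, MitoTracker Red and Annexin V Alexa Fluor 680, with imaging on a CQ1 microscope at 37°C and 5% CO2 after compound addition. Tubulin, mitochondrial-mass and membrane-permeability phenotypes are per cents of healthy-nucleus cells.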

[1] = 12 h, 1 µM, compound concentration 1 uM, replicate 1
[2] = 12 h, 1 µM, compound concentration 1 uM, replicate 2
[3] = 12 h, 10 µM, compound concentration 10 uM, replicate 1
[4] = 12 h, 10 µM, compound concentration 10 uM, replicate 2
[5] = 24 h, 1 µM, compound concentration 1 uM, replicate 1
[6] = 24 h, 1 µM, compound concentration 1 uM, replicate 2
[7] = 24 h, 10 µM, compound concentration 10 uM, replicate 1
[8] = 24 h, 10 µM, compound concentration 10 uM, replicate 2
[9] = 48 h, 1 µM, compound concentration 1 uM, replicate 1
[10] = 48 h, 1 µM, compound concentration 1 uM, replicate 2
[11] = 48 h, 10 µM, compound concentration 10 uM, replicate 1
[12] = 48 h, 10 µM, compound concentration 10 uM, replicate 2

Cc1cccc(CN2CCN(C(c3ccccc3)c3ccc(Cl)cc3)CC2)c1.Cl.Cl (stereo not given)
Population Apoptotic (%) [1]: 64% | Population Fragmented Nuclei (%) [1]: 22% | Population Healthy Nuclei (%) [1]: 48% | Population Hoechst High Intensity Objects (%) [1]: 22% | Population Membrane Permeable-Phenotype (%) [1]: 34% | Population Mitochondria Different-Phenotype (%) [1]: 8% | Population Mitotic Cells (%) [1]: 35% | Population Normal (%) [1]: 77% | Population Pyknosed Nuclei (%) [1]: 29% | Population Tubulin-Different-Phenotype (%) [1]: 44% | Total Cell Count [1]: 134 | Population Apoptotic (%) [2]: 0% | Population Fragmented Nuclei (%) [2]: 16% | Population Healthy Nuclei (%) [2]: 79% | Population Hoechst High Intensity Objects (%) [2]: 8% | Population Membrane Permeable-Phenotype (%) [2]: 4% | Population Mitochondria Different-Phenotype (%) [2]: 26% | Population Mitotic Cells (%) [2]: 100% | Population Normal (%) [2]: 91% | Population Pyknosed Nuclei (%) [2]: 3% | Population Tubulin-Different-Phenotype (%) [2]: 23% | Total Cell Count [2]: 48 | Population Apoptotic (%) [3]: 61% | Population Fragmented Nuclei (%) [3]: 26% | Population Healthy Nuclei (%) [3]: 38% | Population Hoechst High Intensity Objects (%) [3]: 11% | Population Membrane Permeable-Phenotype (%) [3]: 15% | Population Mitochondria Different-Phenotype (%) [3]: 45% | Population Mitotic Cells (%) [3]: 38% | Population Normal (%) [3]: 88% | Population Pyknosed Nuclei (%) [3]: 34% | Population Tubulin-Different-Phenotype (%) [3]: 90% | Total Cell Count [3]: 127 | Population Apoptotic (%) [4]: 50% | Population Fragmented Nuclei (%) [4]: 14% | Population Healthy Nuclei (%) [4]: 72% | Population Hoechst High Intensity Objects (%) [4]: 6% | Population Membrane Permeable-Phenotype (%) [4]: 6% | Population Mitochondria Different-Phenotype (%) [4]: 61% | Population Mitotic Cells (%) [4]: 50% | Population Normal (%) [4]: 93% | Population Pyknosed Nuclei (%) [4]: 13% | Population Tubulin-Different-Phenotype (%) [4]: 47% | Total Cell Count [4]: 58 | Population Apoptotic (%) [5]: 75% | Population Fragmented Nuclei (%) [5]: 21% | Population Healthy Nuclei (%) [5]: 56% | Population Hoechst High Intensity Objects (%) [5]: 26% | Population Membrane Permeable-Phenotype (%) [5]: 34% | Population Mitochondria Different-Phenotype (%) [5]: 5% | Population Mitotic Cells (%) [5]: 25% | Population Normal (%) [5]: 73% | Population Pyknosed Nuclei (%) [5]: 21% | Population Tubulin-Different-Phenotype (%) [5]: 40% | Total Cell Count [5]: 125 | Population Apoptotic (%) [6]: 80% | Population Fragmented Nuclei (%) [6]: 18% | Population Healthy Nuclei (%) [6]: 73% | Population Hoechst High Intensity Objects (%) [6]: 10% | Population Membrane Permeable-Phenotype (%) [6]: 11% | Population Mitochondria Different-Phenotype (%) [6]: 13% | Population Mitotic Cells (%) [6]: 20% | Population Normal (%) [6]: 89% | Population Pyknosed Nuclei (%) [6]: 8% | Population Tubulin-Different-Phenotype (%) [6]: 22% | Total Cell Count [6]: 47 | Population Apoptotic (%) [7]: 66% | Population Fragmented Nuclei (%) [7]: 29% | Population Healthy Nuclei (%) [7]: 44% | Population Hoechst High Intensity Objects (%) [7]: 14% | Population Membrane Permeable-Phenotype (%) [7]: 16% | Population Mitochondria Different-Phenotype (%) [7]: 40% | Population Mitotic Cells (%) [7]: 33% | Population Normal (%) [7]: 85% | Population Pyknosed Nuclei (%) [7]: 26% | Population Tubulin-Different-Phenotype (%) [7]: 86% | Total Cell Count [7]: 132 | Population Apoptotic (%) [8]: 11% | Population Fragmented Nuclei (%) [8]: 10% | Population Healthy Nuclei (%) [8]: 77% | Population Hoechst High Intensity Objects (%) [8]: 5% | Population Membrane Permeable-Phenotype (%) [8]: 5% | Population Mitochondria Different-Phenotype (%) [8]: 63% | Population Mitotic Cells (%) [8]: 88% | Population Normal (%) [8]: 94% | Population Pyknosed Nuclei (%) [8]: 12% | Population Tubulin-Different-Phenotype (%) [8]: 45% | Total Cell Count [8]: 67 | Population Apoptotic (%) [9]: 66% | Population Fragmented Nuclei (%) [9]: 30% | Population Healthy Nuclei (%) [9]: 58% | Population Hoechst High Intensity Objects (%) [9]: 18% | Population Membrane Permeable-Phenotype (%) [9]: 20% | Population Mitochondria Different-Phenotype (%) [9]: 3% | Population Mitotic Cells (%) [9]: 33% | Population Normal (%) [9]: 81% | Population Pyknosed Nuclei (%) [9]: 10% | Population Tubulin-Different-Phenotype (%) [9]: 30% | Total Cell Count [9]: 136 | Population Apoptotic (%) [10]: 87% | Population Fragmented Nuclei (%) [10]: 24% | Population Healthy Nuclei (%) [10]: 68% | Population Hoechst High Intensity Objects (%) [10]: 9% | Population Membrane Permeable-Phenotype (%) [10]: 6% | Population Mitochondria Different-Phenotype (%) [10]: 7% | Population Mitotic Cells (%) [10]: 12% | Population Normal (%) [10]: 90% | Population Pyknosed Nuclei (%) [10]: 7% | Population Tubulin-Different-Phenotype (%) [10]: 44% | Total Cell Count [10]: 124 | Population Apoptotic (%) [11]: 57% | Population Fragmented Nuclei (%) [11]: 39% | Population Healthy Nuclei (%) [11]: 54% | Population Hoechst High Intensity Objects (%) [11]: 12% | Population Membrane Permeable-Phenotype (%) [11]: 16% | Population Mitochondria Different-Phenotype (%) [11]: 25% | Population Mitotic Cells (%) [11]: 42% | Population Normal (%) [11]: 87% | Population Pyknosed Nuclei (%) [11]: 6% | Population Tubulin-Different-Phenotype (%) [11]: 79% | Total Cell Count [11]: 124 | Population Apoptotic (%) [12]: 50% | Population Fragmented Nuclei (%) [12]: 42% | Population Healthy Nuclei (%) [12]: 52% | Population Membrane Permeable-Phenotype (%) [12]: 9% | Population Mitochondria Different-Phenotype (%) [12]: 34% | Population Mitotic Cells (%) [12]: 50% | Population Pyknosed Nuclei (%) [12]: 5% | Population Tubulin-Different-Phenotype (%) [12]: 88% | Total Cell Count [12]: 133
